Source: PubChem BioAssay
A selection: hits, their analogues and other compounds. The true share with any hit is near 2.6%.
DENV2 CPE rescue: inhibitors of DENV2 cytopathic effect, primary screen, cell-based, plate reader, single concentration. AID 651640, 2012. DENV2-infected cells, cytopathic effect rescue. CPE inhibition, % at 9.99 µM. hit rate 1.7% among 350,000; in the data active = CPE inhibition above about 20%, passing the limit was not always enough; inconclusive = no clear call, values can overlap the other calls; tested in BHK-21 cells;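 note: 0% = median of neutral control wells and 100% = median of positive control wells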
miR-122 sensor: miR-122 Renilla sensor signal increase in Huh7, primary screen, miR-122 inhibitor project, cell-based, single point, plate reader; Huh7 miR-122 Renilla luciferase sensor, 48 h; neutral wells = 0, positive control = 100; activation (reporter increase), % at 12.5 µM; hit rate 0.3% among 340,000;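 active = mean replicate activation score at least 90 and every replicate individually at or above 90; inconclusive = only one of the two criteria met; inactive = neither criterion met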;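 note: higher luciferase means less miR-122 activity so hits act as miR-122 inhibitors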
CFTR F508del cor: F508del CFTR correction, initial screen, CFBE line, single point; CFBE cells, YFP halide quenching; stimulated with forskolin plus potentiator P3; % fluorescence drop versus neutral controls; activity (quench increase), % at 7.58 µM; hit rate 0.36% among 350,000; AID 720511, 2013;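 active = mean added fluorescence quench of at least 8% versus neutral control, with both replicates also reaching 8%; inconclusive = only one of the mean or replicate conditions met; inactive = mean below 8% and not both replicates reaching 8%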;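 note: cells transiently co-express mutant CFTR-F508del with the halide-sensitive YFP; corrector assay measuring rescue of mutant channel to the surface after 24 h compound exposure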
E-selectin induc: E-selectin induction in HUVECs, primary screen, imaging, HUVEC, immunofluorescence imaging, single point; P16581; normalized: neutral wells 0, TNF-alpha wells 100; activation, % at 7.58 µM; hit rate 0.37% among 260,000; AID 686992, 2013;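 active = mean E-selectin-positive cell signal at least 10% of the positive control, reached in at least 60% of replicates, without over 20% cell loss; inconclusive = no rule given, readout overlaps actives, possibly toxicity-flagged; inactive = the rest, including those meeting only one limit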
Target sequence (P16581 whole entry, looked up): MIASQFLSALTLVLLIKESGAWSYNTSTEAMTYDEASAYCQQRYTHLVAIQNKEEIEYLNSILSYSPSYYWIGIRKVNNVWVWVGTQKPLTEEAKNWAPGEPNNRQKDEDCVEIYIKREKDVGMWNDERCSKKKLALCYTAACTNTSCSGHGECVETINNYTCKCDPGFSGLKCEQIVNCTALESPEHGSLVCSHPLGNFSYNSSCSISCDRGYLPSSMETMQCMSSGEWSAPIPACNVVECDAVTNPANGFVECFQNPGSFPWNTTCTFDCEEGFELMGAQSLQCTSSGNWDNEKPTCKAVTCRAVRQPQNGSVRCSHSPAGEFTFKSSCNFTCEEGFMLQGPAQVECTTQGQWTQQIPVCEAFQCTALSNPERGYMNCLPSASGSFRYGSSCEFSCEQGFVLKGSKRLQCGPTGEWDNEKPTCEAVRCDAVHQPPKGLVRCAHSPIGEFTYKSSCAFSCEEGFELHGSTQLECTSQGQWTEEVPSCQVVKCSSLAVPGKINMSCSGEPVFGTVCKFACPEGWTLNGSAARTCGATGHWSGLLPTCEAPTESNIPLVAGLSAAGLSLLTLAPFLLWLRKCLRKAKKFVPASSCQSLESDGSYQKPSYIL
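Test system: HUVEC; input: 3,000 HUVEC/well; measured by: immunofluorescence imaging; read-out: % PE-positive cells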
ERAP1 inh: human ERAP1 aminopeptidase inhibitors, primary screen, biochemical, single point, plate reader. recombinant ERAP1, Leu-AMC fluorescence, 60 min. inhibition, % at 10.7 µM. hit rate 0.15% among 340,000. AID 652197, 2013;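 active = mean replicate inhibition of at least 30%, or all replicates individually reaching that 30% level; inactive = mean below 30% and not every replicate reaching it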;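 note: 0% = neutral control wells and 100% = L-leucinethiol positive control wells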
GSIS activator: GLuc luminescence reporter in INS-1E cells, primary screen for activators of glucose-dependent secretion of insulin. AID 743287, 2014. hit rate 0.61% among 370,000. activation, % at 16.6 µM. INS-1E GLuc reporter insulin secretion, 2-3 h;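 active = lowest replicate activation of at least 40%, so every replicate reaches that level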;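 note: 0% = median of neutral control wells and 100% = median of IBMX positive control wells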
An asterisk follows results filed as active; ? = inconclusive; / = no result shown; ! = a repeat was not active; [ ] = remark or other dose.

SMILES | DENV2 CPE rescue | miR-122 sensor | CFTR F508del cor | E-selectin induc | ERAP1 inh | GSIS activator
COc1ccc(NC(=O)N(C)C[C@@H]2Oc3ccc(NC(=O)CCCCCC(=O)Nc4ccccc4N)cc3CC(=O)N([C@@H](C)CO)C[C@@H]2C)cc1 | -8 | -2[16.7 µM] | 0 | -6 | -1 | 4
Cc1ccc(S(=O)(=O)Nc2cccc3c2O[C@H](CN(C)C(=O)Nc2ccc4c(c2)OCO4)[C@H](C)CN([C@H](C)CO)C3=O)cc1 | 4 | 0[16.7 µM] | 0 | 0 | 1 | -7
CCN(CC)c1ccc2cc(C(=O)NCc3ccc(F)cc3)c(=N)oc2c1 | 26* | -4 | 5 | 8 | -21 | -13
C[C@@H]1CN([C@H](C)CO)C(=O)c2cc(C#CCN(C)C)cnc2O[C@H]1CN(C)S(=O)(=O)c1cn(C)cn1 | 7 | -2[16.7 µM] | 2 | 0 | -3 | 40*
Cc1ccc(S(=O)(=O)N(C)C[C@@H]2OCCCC[C@H](C)Oc3ccc(N(C)C)cc3C(=O)N([C@H](C)CO)C[C@@H]2C)cc1 | / | -7[16.7 µM] | -3 | 0 | / | 21
COc1cc2c(cc1OC)C(Cc1ccc(O)cc1)NCC2 (stereo unspecified) | -2 | -1 | 1 | 0 | 4 | 70*
N#C[C@@H]1[C@H](c2ccc(-c3ccccc3F)cc2)[C@H](CO)N1C(=O)C1CC1 | 87* | / | 4 | 0 | -1 | 6
O=C(NC1CC1)c1ccc(NC(=O)C2CCCC2)cc1 | 72* | -3 | -2 | 0 | / | 15
O=S(=O)(Nc1ccc2cn[nH]c2c1)c1cc(Br)ccc1Br | -7 | 180* | 4 | 1 | 0 | /
O=C(C[C@H]1C=C[C@H](NS(=O)(=O)c2ccc(F)cc2)[C@H](CO)O1)NCc1ccc(Cl)c(Cl)c1 | -4 | / | 2 | 0 | 0 | -14
CC(C)C(=O)Nc1ccc2c(c1)C(=O)N(C)[C@@H]1CC[C@H](CC(=O)N[C@H](C)c3ccccc3)O[C@@H]1CO2 | -3 | -43[16.7 µM] | -2 | 0 | / | -8
O=C(Nc1nccs1)c1cc(N2CCOCC2)nc2ccccc12 | / | 4 | / | / | / | 46*
O=C(COC(=O)Cc1cccs1)Nc1ccccc1Cl | 10 | / | -2 | -3 | 1 | -4
CC1(C)Cc2c(c(-c3ccco3)nc3sc4c(NCCO)ncnc4c23)CO1 | 4 | / | -1 | / | -3 | 88*
O=C(COC(=O)c1cccc([N+](=O)[O-])c1)NCc1cccs1 | / | 1 | 1 | 3 | 1 | -3
O=C(c1ccc(F)cc1)N1C[C@@H]2N[C@H](C1)C2c1ccc(/C=C/c2ccccc2)cc1 (stereo partly specified) | 5 | / | -3 | 0 | 2 | 119*!
CC(C)CN(C(=O)COC(=O)/C=C/c1cccs1)c1c(N)n(Cc2ccccc2)c(=O)[nH]c1=O | 9 | / | -1 | 1 | -3 | 44*
O=C(C[C@@H]1C[C@H]2c3cc(NC(=O)Nc4ccccc4)ccc3O[C@H]2[C@@H](CO)O1)NCc1ccncc1 | -4 | -1[16.7 µM] | -3 | 0 | -2 | -4
Nc1ccn([C@H]2CS[C@@H](CO)O2)c(=O)n1 | 27* | -2 | 1 | / | 4 | -14
CCn1nc(C(=O)Nc2ccc(S(=O)(=O)Nc3nccs3)cc2)c2ccccc2c1=O | / | 93* | / | / | / | /
Cc1ccc(C2CC(c3cccs3)=NN2S(=O)(=O)c2ccc(C)cc2)cc1 (stereo unspecified) | -10 | 98* | / | -2 | 3 | -5
Cc1nnc(NC(=O)CSCc2ccccc2)s1 | 5 | -4 | 4 | -1 | -3 | /
Cc1ccc(S(=O)(=O)N(C)C[C@H]2Oc3ccc(NS(=O)(=O)c4cn(C)cn4)cc3CC(=O)N([C@H](C)CO)C[C@H]2C)cc1 | / | -4[16.7 µM] | 1 | 0 | / | 29
Cn1cnc(CCNC(=O)C[C@@H]2CC[C@H]3[C@@H](COC[C@H](O)CN3C(=O)Nc3ccc(F)cc3)O2)c1 | 9 | 2[16.7 µM] | 0 | 0 | -3 | 14
Cc1ccc(-c2nnn(CC(=O)N(Cc3ccco3)C(C(=O)NC3CCCC3)c3cccs3)n2)o1 (stereo unspecified) | / | 79 | / | / | / | /
